Measurements reported in ChEMBL document CHEMBL4699630, “Discovery of novel pyrazolo[3,4-b]pyridine scaffold-based derivatives as potential PIM-1 kinase inhibitors in breast cancer MCF-7 cells” (Bioorg Med Chem, 2020).

Key:
MCF7 [1] = test: Cytotoxicity against ERalpha-dependent human MCF7 cells assessed as reduction in cell viability incubated for 48 hrs by MTT assay; assay type: functional, cell-based; details: MCF7, 48 h
Outline: (§1)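 Cells grown by standard culture protocols, then exposed for 48 h to serial concentrations (0.1, 1, 10, 100, 1000; unit not given) of each compound. Survival read by absorbance at 570 nm and expressed as % viability = A sample/A control ×100. IC50 fitted from concentration versus % survival; mean ± SEM of three independent values.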

MCF-10A = test: Cytotoxicity against human MCF-10A cells assessed as reduction in cell viability incubated for 48 hrs by MTT assay; assay type: cell-based; outline: as §1
MDA-MB-231 = test: Cytotoxicity against Non-ERalpha-dependent human MDA-MB-231 cells assessed as reduction in cell viability incubated for 48 hrs by MTT assay; assay type: functional, cell-based; details: MDA-MB-231, 48 h; outline: as §1
[2] = biological target: Serine/threonine-protein kinase pim-1 (Homo sapiens, UniProt P11309); test: Inhibition of recombinant human GST-tagged PIM1 by ELISA
Serine/threonine-protein kinase pim-1, sequence (P11309 whole entry): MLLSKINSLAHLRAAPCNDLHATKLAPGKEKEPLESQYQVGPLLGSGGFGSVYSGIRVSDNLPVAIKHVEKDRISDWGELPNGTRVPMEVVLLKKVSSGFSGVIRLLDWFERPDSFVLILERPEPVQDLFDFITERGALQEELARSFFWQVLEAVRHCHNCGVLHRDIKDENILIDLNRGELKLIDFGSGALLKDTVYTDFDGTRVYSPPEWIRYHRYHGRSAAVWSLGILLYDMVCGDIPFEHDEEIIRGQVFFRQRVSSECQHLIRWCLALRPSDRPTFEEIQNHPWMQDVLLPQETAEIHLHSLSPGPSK
Outline: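 PIM-1 kinase activity measured with the HTScan Pim-1 kinase assay kit, following the kit instructions. Compounds dissolved in DMSO and tested at four serial concentrations; IC50 derived from these.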

MCF7 [3] = test: Induction of apoptosis in human MCF7 cells assessed as late apoptotic cells at 5.61 uM incubated for 48 hrs by Annexin V-FITC/propidium iodide staining based flow cytometric analysis (reference value: 0.16 %); assay type: functional
MCF7 [4] = test: Induction of apoptosis in human MCF7 cells assessed as early apoptotic cells at 5.61 uM incubated for 48 hrs by Annexin V-FITC/propidium iodide staining based flow cytometric analysis (reference value: 0.43 %); assay type: functional
[5] = Upregulation of MDM2 gene expression in human MCF7 cells at 5.61 uM incubated for 48 hrs by RT-PCR analysis relative to control; assay type: functional
MCF7 [6] = test: Induction of apoptosis in human MCF7 cells assessed as fold decrease in BCL2 gene expression at 5.61 uM incubated for 48 hrs by RT-PCR analysis relative to control; assay type: functional
MCF7 [7] = test: Induction of cell cycle arrest in human MCF7 cells assessed as accumulation of cells at preG1 phase at 5.61 uM incubated for 48 hrs by propidium iodide staining based flow cytometric analysis (reference value: 1.64 %); assay type: functional
MCF7 [8] = test: Induction of cell cycle arrest in human MCF7 cells assessed as accumulation of cells at G0/G1 phase at 5.61 uM incubated for 48 hrs by propidium iodide staining based flow cytometric analysis (reference value: 43.92 %); assay type: functional
[9] = Upregulation of PUMA gene expression in human MCF7 cells at 5.61 uM incubated for 48 hrs by RT-PCR analysis relative to control; assay type: functional
MCF7 [10] = test: Induction of apoptosis in human MCF7 cells assessed as increase in necrotic cells at 5.61 uM incubated for 48 hrs by Annexin V-FITC/propidium iodide staining based flow cytometric analysis relative to control; assay type: functional
MCF7 [11] = test: Induction of apoptosis in human MCF7 cells assessed as fold increase in caspase-9 gene expression at 5.61 uM incubated for 48 hrs by RT-PCR analysis relative to control; assay type: functional
MCF7 [12] = test: Induction of apoptosis in human MCF7 cells assessed as necrotic cells at 5.61 uM incubated for 48 hrs by Annexin V-FITC/propidium iodide staining based flow cytometric analysis (reference value: 1.05 %); assay type: functional
[13] = Upregulation of P53 gene expression in human MCF7 cells at 5.61 uM incubated for 48 hrs by RT-PCR analysis relative to control; assay type: functional
MCF7 [14] = test: Induction of cell cycle arrest in human MCF7 cells assessed as accumulation of cells at G2/M phase at 5.61 uM incubated for 48 hrs by propidium iodide staining based flow cytometric analysis (reference value: 12.26 %); assay type: functional
MCF7 [15] = test: Induction of apoptosis in human MCF7 cells assessed as increase in total apoptotic cells at 5.61 uM incubated for 48 hrs by Annexin V-FITC/propidium iodide staining based flow cytometric analysis relative to control; assay type: functional
[16] = Downregulation of PIM1 gene expression in human MCF7 cells at 5.61 uM incubated for 48 hrs by RT-PCR analysis relative to control; assay type: functional
MCF7 [17] = test: Induction of apoptosis in human MCF7 cells assessed as fold increase in caspase-3 gene expression at 5.61 uM incubated for 48 hrs by RT-PCR analysis relative to control; assay type: functional

## N#Cc1c(N)nc(Sc2ccccc2)c(C#N)c1-c1ccc(-c2c(C#N)c(N)nc(Sc3ccccc3)c2C#N)cc1
MCF7 [1]
  IC50: 16.8 µM
MCF-10A
  IC50: 48.7 µM

## CCOC(=O)c1nnc2c3c(-c4ccccc4Cl)c(C#N)c(=O)[nH]c3nn2c1O
MDA-MB-231
  IC50: 38.7 µM
[2]
  IC50: 0.026 µM
MCF7 [3]
  Activity: 16.29%
MCF7 [4]
  Activity: 3.93%
[5]
  fold change (FC): 3.9
MCF7 [6]
  fold change (FC): 0.41
MCF7 [7]
  Activity: 31.25%
MCF7 [8]
  Activity: 35.66%
[9]
  fold change (FC): 6.32
MCF7 [10]
  fold change (FC): 10.5
MCF7 [11]
  fold change (FC): 6.56
MCF7 [1]
  IC50: 5.61 µM
MCF7 [12]
  Activity: 11.03%
[13]
  fold change (FC): 4.2
MCF7 [14]
  Activity: 34.58%
MCF7 [15]
  fold change (FC): 19.17
MCF-10A
  IC50: 46.8 µM
[16]
  fold change (FC): 0.25
MCF7 [17]
  fold change (FC): 7.9

## N#Cc1c(-c2ccccc2Cl)c2c(nn3c4ccc(O)cc4nnc23)[nH]c1=O
MDA-MB-231
  IC50: 24.7 µM
[2]
  IC50: 0.112 µM
MCF7 [1]
  IC50: 10 µM
MCF-10A
  IC50: ≥ 50 µM

## N#Cc1c(N)nc2[nH]nc(N)c2c1-c1ccc(-c2c(C#N)c(N)nc3[nH]nc(N)c23)cc1
MDA-MB-231
  IC50: 35.7 µM
MCF7 [1]
  IC50: 17.9 µM
MCF-10A
  IC50: 43.6 µM

## N#Cc1c(N)nc2[nH]nc(N)c2c1-c1cccc(Cl)c1
MCF7 [1]
  IC50: ≥ 50 µM

## Cn1nc(N)c2c(-c3ccc(-c4c(C#N)c(N)nc5c4c(N)nn5C)cc3)c(C#N)c(N)nc21
MCF7 [1]
  IC50: ≥ 50 µM
MCF-10A
  IC50: ≥ 50 µM

## N#Cc1c(N)nc2[nH]nc(N)c2c1-c1ccccc1Cl
MCF7 [1]
  IC50: 36.6 µM
MCF-10A
  IC50: 20.6 µM

## N#Cc1c(O)nc2nn3c4cc(O)ccc4nnc3c2c1-c1ccccc1Cl
MDA-MB-231
  IC50: 39.5 µM
[2]
  IC50: 0.087 µM
MCF7 [1]
  IC50: 9.12 µM
MCF-10A
  IC50: ≥ 50 µM

## N#Cc1c(-c2ccccc2Cl)c2c(N/N=C3\C=CC(=O)c4ccccc43)n[nH]c2[nH]c1=O
MDA-MB-231
  IC50: ≥ 50 µM
[2]
  IC50: 0.095 µM
MCF7 [1]
  IC50: 8.71 µM
MCF-10A
  IC50: ≥ 50 µM

## N#Cc1nnc2c3c(-c4ccccc4Cl)c(C#N)c(O)nc3nn2c1O
MDA-MB-231
  IC50: 10.6 µM
MCF7 [1]
  IC50: 27.5 µM

## O=c1[nH]cc(F)c(=O)[nH]1 [FLUOROURACIL]
MDA-MB-231
  IC50: 15.7 µM
MCF7 [1]
  IC50: 5.8 µM
MCF-10A
  IC50: 39.7 µM

## Cn1nc(N)c2c(-c3ccccc3Cl)c(C#N)c(N)nc21
MCF-10A
  IC50: 53.7 µM

## N#Cc1c(-c2ccccc2Cl)c2c(nn3c4ccc5ccccc5c4nnc23)[nH]c1=O
MDA-MB-231
  IC50: 9.76 µM
MCF7 [1]
  IC50: ≥ 50 µM

## N#Cc1nnc2c3c(-c4ccccc4Cl)c(C#N)c(=O)[nH]c3nn2c1N
MDA-MB-231
  IC50: ≥ 50 µM
[2]
  IC50: 0.043 µM
MCF7 [1]
  IC50: 6.98 µM
MCF-10A
  IC50: ≥ 50 µM

## CC(=O)c1nnc2c3c(-c4ccccc4Cl)c(C#N)c(O)nc3nn2c1C
MDA-MB-231
  IC50: 20.8 µM
MCF7 [1]
  IC50: 14.8 µM

## N#Cc1c(N)nc2nn3c4ccc5ccccc5c4nnc3c2c1-c1ccc(-c2c(C#N)c(N)nc3nn4c(nnc5ccc6ccccc6c54)c23)cc1
MDA-MB-231
  IC50: 43.7 µM
MCF7 [1]
  IC50: 11.4 µM
